Measurements: the RNAGym collection of RNA variant scans (doi:10.1126/science.aae0568)
This sample holds only a part of the variants without activity.

B1: tRNA (parent)
chain: GUUCCGUUGGCGUAAUGGUAACGCGUCUCCCUCCUAAGGAGAAGACUGCGGGUUCGAGUCCCGUACGGAACG

Variants of: B1
Test: yeast fitness relative to wild type (ratio to wild type); higher = fitter; tRNA-Arg(CCU), competitive growth, 37 C, YPD
Summary of the method: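 Start and end populations of a pooled competition were compared by 100-nucleotide paired-end sequencing of gene amplicons. The Saccharomyces cerevisiae strains carried tRNA-Arg(CCU) gene variants at the native genomic locus, synthesised with a 3% per-site mutation rate at 69 sites, and competed in YPD at 37°C for 24 hours in six parallel replicates. Darwinian fitness relative to wild type was based on the change in genotype frequencies. Genotypes required ≥ 100 starting reads, and estimates < 0.5 were set to 0.5.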

Row | Variant | yeast fitness
1 | GUUACGUUGGCGUAAUGGUAACGCGUCUCCCUCCUAAGGAGAAGUCUGCGGGUUCGAGUCCCGUACGGAACG [C4A A45U] | 0.818
2 | GUUACGUUGGCGUAAUGGUAACGCGUCUCCCUCCUAAGGAGCAGACUGCGGGUUCGAGUCCCGUAGGCAACG [C4A A42C C66G G68C] | ≤ 0.5
3 | GUUACGUUGGCGUAAUGGUAUCGCGUCUCCCUCCUAAGGAGAAGACGGCGGGUUCGAGUCCCGUACGGAACG [C4A A21U U47G] | 0.535
4 | GUUACGUUGGCGUAAUGGUAACGCGUCUCCCUCCUAAGGAGAAGACUGCGGGUUCGGGUCCCGUACGGAACG [C4A A57G] | 0.841
5 | GUUACGUUGGCGUAAUGGUAACGCGUCUCCCUCCUAAGGAGAAGACUGCGGGUUCGCGUCCCGUACGGAACG [C4A A57C] | 0.57
6 | GUUACGUUGGCGUAAUGGUAGCGCGUCUCCCUCCUAAGGAGAAGUCUGCGGGUUCGAGUCCCGUACGGUACG [C4A A21G A45U A69U] | 0.655
7 | GUUACGUUGGCGUAAUGGUCACGCGUUUCCCCCCUAAGGAGAAGAUUGCGGGUUCGAGUCCCGUACGGAACG [C4A A20C C27U U32C C46U] | ≤ 0.5
8 | GUUACGUUGGCGUAAUGGUAUCGCGUCUCCCUCCUAAGGAGAGGACUGCGGGUUCGAGUCCAGUACGGAACG [C4A A21U A43G C62A] | ≤ 0.5
9 | GUUACGUUGGCGUAAUGGUCACGCGUUUCCCUCCUAAGGAGAAGACUGGGGGUUCGAGUCCCGUACGGAACG [C4A A20C C27U C49G] | ≤ 0.5
10 | GUUACGUUGGCGUAAUGGUAACGCGUCUCCCUCCUAAGGUGAAGACUGCGGCUUCGAGUGCCGUACGGAACG [C4A A40U G52C C60G] | 0.552
11 | GUUACGUUGGCGUAAUGGUCACGCGUCUCCCUCCUAAGGAGAAGACAGCGGGUUCGAGUCCCGUACGGAACG [C4A A20C U47A] | ≤ 0.5
12 | GUUACGUUGGCGUAAUGGUACCGCGUCUCCCUCCUAAGGAGAAGACUGCGGGUUCGAGUCCCGUACGGAACG [C4A A21C] | 0.775
13 | GUUACGUUGGCGUAAUGGUAGCGCGUCUCCCUCCUAAGGAGAAGACUGCGGGUUCGAGUCCCGUACGGAACG [C4A A21G] | 0.974
14 | GUUACGUUGGCGUAAUGGUAACGCGUCUCCCUCCUAAGGAGAAGACUGCGGGUUCGGGUCCGGUAGGGAACG [C4A A57G C62G C66G] | ≤ 0.5
15 | GUUACGUUGGCGUAAUGGUAACGCGUCUCCCUCCUAAGGUGGAGACUGCGGGUUGGAGUCCCGUACGGAACG [C4A A40U A42G C55G] | ≤ 0.5
16 | GUUACGUUGGCGUAAUGGUAACGCGUCUCCCUCCUAAGGAGAAGACUGCGGGUUCGCGUCGCGUACGGAACG [C4A A57C C61G] | ≤ 0.5
17 | GUUACGUUGGCGUAAUGGUCACGCGUCUCCCUCCUAAGGAGAAGACUGCGGGUUCGAGUCCCGUACGGAACG [C4A A20C] | 0.64
18 | GUUACGUUGGCGUAAUGGUGACGCGUCUCCCUCCUAAGGAGCAGAGUGUGGGUUCGAGUCCCGUACGGCACG [C4A A20G A42C C46G C49U A69C] | ≤ 0.5
19 | GUUACGUUGGCGUAAUGGUAACGCGUCUCCCUCCUAAGGAGACGACUGCGGGUUCGAAUCCCGUACGGAACG [C4A A43C G58A] | 0.588

Row | Variant | yeast fitness
20 | GUUACGUUGGCGUAAUGGUAACGCGUCUCCCUCCUAAGGAGAAGACUGCGGGUUCGCGUCCCGUAUGGAACG [C4A A57C C66U] | ≤ 0.5
21 | GUUACGUUGGCGUAAUGGUAACGCGUCUCCCUCCUAAGGAGAAGACUGCGGGUUCGAGUCCCGUUCGGUACG [C4A A65U A69U] | 0.774
22 | GUUACGUUGGCGUAAUGGUGACGAGUCUCCCUCCUAAGGAGAAGACUGCGGCUACGAGUCCCGUACGGAACG [C4A A20G C24A G52C U54A] | ≤ 0.5
23 | GUUACGUUGGCGUAAUGGUGACGCGUCUCCCUCUUAAGGAGAAGACUGCGGGUUCGAGUCCCGUACGGAACG [C4A A20G C34U] | ≤ 0.5
24 | GUUACGUUGGCGUAAUGGUAACGCGUCUCCCUCCUCAGGAGGAGACUGCGGGUUCGAGUCCCGUACGGAACG [C4A A36C A42G] | ≤ 0.5
25 | GUUACGUUGGCGUAAUGGUACUGCGUCUCCCUCCUAAGGAGAAGACUGCCGGUUCGAGUCCCGUACGGAACG [C4A A21C C22U G50C] | 0.617
26 | GUUACGUUGGCGUAAUGGUAACGCGUCUCCCUCCUAAGGAGAUGACGGCGGGUUCGAGUCCCGUACGGAACG [C4A A43U U47G] | ≤ 0.5
27 | GUUACGUUGGCGUAAUGGUUACGCGUCUCCCUCAUAAGGAGAAGACUGCGGGUUCGAGUCCCCUACCGUACG [C4A A20U C34A G63C G67C A69U] | ≤ 0.5
28 | GUUACGUUGGCGUAAUGGUAACGCGUCUCCCUCCUUCGGAGAAGACCGCGGGUUCGAGUCCCGUACGGAUCG [C4A A36U A37C U47C A70U] | 0.55
29 | GUUACGUUGGCGUAAUGGUAACGCGUCUCCCUCCUAAGGAGCAGACUGCGGGUUCGAGUCCCGUACGGAACG [C4A A42C] | 0.794
30 | GUUACGUUGGCGUAAUGGUAACGCGUCUCCCUCCUAAGGAGGAGACUGCGGGUUCGAGUCCCGUACGGAACG [C4A A42G] | 0.991
31 | GUUACGUUGGCGUAAUGGUAACGCGUCUCCCUCCUUAGGAGAAGACUGCAGGUUCGAGUCUCGUACGGAACG [C4A A36U G50A C61U] | ≤ 0.5
32 | GUUACGUUGGCGUAAUGGUACUGCGUCUCCCUCCUAAGGAGAAGACUGCCGGUUCGAGUCCCGUACGGAUCG [C4A A21C C22U G50C A70U] | 0.73
33 | GUUACGUUGGCGUAAUGGUAACGCGUCUCCCUCCUAUGGAGAAGACUGCGAGUUCGAGUCCCGUACGGAACG [C4A A37U G51A] | ≤ 0.5
34 | GUUACGUUGGCGUAAUGGUAUCGCGUAUCCCUCCUAAGGACAAGACUGCGGGUUCGAGUCCCGUACGGAACG [C4A A21U C27A G41C] | ≤ 0.5
35 | GUUACGUUGGCGUAAUGGUAACGCGUCUCCCUCCUAGGGAGAAGACUGCGGGUUCGAGUCCCGUACGGAACG [C4A A37G] | 0.754
36 | GUUACGUUGGCGUAAUGGUAACGCGUCUCCCUCCUAUGGAGAAGACUGCGGGUUCGAGUCCCGUACGGAACG [C4A A37U] | 0.795
37 | GUUACGUUGGCGUAAUGGUAACGCGUCUCCCUCCUAAGGAGAUGACUGCGGGUUCGAGUACCGUACGGAACG [C4A A43U C60A] | ≤ 0.5
38 | GUUACGUUGGCGUAAUGGUGACGGGUCUCCGUCCUAAGGAGAAGACUGCGGGUUCGAGUCCUGUACGGAACG [C4A A20G C24G C31G C62U] | 0.598
